Laboratory results reported in ChEMBL document CHEMBL4627281, “A small molecule inhibitor of PCSK9 that antagonizes LDL receptor binding via interaction with a cryptic PCSK9 binding groove” (Bioorg Med Chem, 2020).
Activity calls are given as the source filed them. No cut-off for these calls is given here.

Key:
[1] = molecular target: Proprotein convertase subtilisin/kexin type 9 (Homo sapiens) (UniProt Q8NBP7); assay: Binding affinity to biotinylated recombinant human PCSK9 at 0.2 to 0.4 uM incubated for 2 mins followed by further incubation for 10 mins by biolayer interferometry
Chain of Proprotein convertase subtilisin/kexin type 9 (Homo sapiens) (Q8NBP7 31-152 limits assumed): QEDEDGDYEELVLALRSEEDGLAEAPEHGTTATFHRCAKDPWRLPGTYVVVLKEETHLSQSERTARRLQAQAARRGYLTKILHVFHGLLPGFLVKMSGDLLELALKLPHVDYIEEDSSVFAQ
Chain of Proprotein convertase subtilisin/kexin type 9 (Homo sapiens) (Q8NBP7 153-692 limits assumed): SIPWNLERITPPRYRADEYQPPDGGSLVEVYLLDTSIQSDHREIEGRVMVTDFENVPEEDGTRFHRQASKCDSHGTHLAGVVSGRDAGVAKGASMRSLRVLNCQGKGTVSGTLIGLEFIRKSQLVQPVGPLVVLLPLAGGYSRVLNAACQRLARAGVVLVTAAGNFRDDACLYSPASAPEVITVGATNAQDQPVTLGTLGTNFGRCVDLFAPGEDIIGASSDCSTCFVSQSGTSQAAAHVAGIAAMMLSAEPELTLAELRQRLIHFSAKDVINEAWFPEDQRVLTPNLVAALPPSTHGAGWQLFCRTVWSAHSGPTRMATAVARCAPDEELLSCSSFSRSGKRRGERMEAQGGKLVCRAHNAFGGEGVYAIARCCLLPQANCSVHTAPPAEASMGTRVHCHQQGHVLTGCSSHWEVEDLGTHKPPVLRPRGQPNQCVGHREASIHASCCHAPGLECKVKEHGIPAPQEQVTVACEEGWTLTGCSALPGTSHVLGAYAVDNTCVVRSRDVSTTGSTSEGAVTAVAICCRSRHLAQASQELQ
Summary of the method: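 Biolayer interferometry: biotinylated PCSK9 (27 µg/mL) loaded onto a Super Streptavidin biosensor and blocked with biocytin. Compound (0.2–25.6 µM) associated for 2 min, then dissociated for 10 min. Background signal subtracted to remove non-specific binding.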

[2] = system: Mus musculus; assay: Antihyperlipidemic activity in C57BL/6 mouse assessed as decrease in total cholesterol level at 3.28 mg/kg/day, sc administered daily for 14 days and measured on day 15 by colorimetric method; format: functional, organism-based
Summary of the method: (§1)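 Female C57BL/6 wild-type or PCSK9−/− mice (8–16 weeks), acclimatised 7 days, 5 per group, dosed SC daily for 14 days at 3.28 or 16.4 mg/kg/day in 5% DMSO/95% saline, or vehicle alone. Blood taken into EDTA on days 0, 5, 10 and 15; plasma from 2500 g spin, stored at −20 °C. Total cholesterol and triglycerides read by colorimetric kits, PCSK9 by mouse ELISA; unpaired two-tailed t test against vehicle.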

[3] = Toxicity in C57BL/6 mouse assessed as change in body weight at 3.28 to 16.4 mg/kg/day, sc administered daily for 14 days; format: organism-based; conditions: in vivo, 336 h
[4] = system: PCSK9/LDLR (Homo sapiens), Q8NBP7+P01130 [D374Y]; assay: Inhibition of PCSK9 D374Y mutant (unknown origin) and LDLR protein-protein interaction expressed in human PBMCs assessed as increase in LDLR expression on lymphocyte surface at 1 to 10 uM measured after 4 hrs by flow cytometry analysis
Summary of the method: (§2)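 PBMCs from healthy donors, frozen and then thawed, plated at 2 × 10^5 per well in RPMI with 10 mM HEPES, 1 mM pyruvate and 0.5% FCS for 2 h at 37 °C. Treated 4 h with or without 600 ng/mL PCSK9-D374Y plus compound. Cells stained 20 min at room temperature with APC-conjugated anti-LDLR; at least 5 × 10^3 gated lymphocytes read by flow cytometry. Values as % of PCSK9-free vehicle; triplicates, t test.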

[5] = AUClast in C57BL/6 mouse at 20 mg/kg, po administered as single dose measured upto 24 hrs by LC-MS/MS analysis; format: ADME, organism-based; design: dose 20 mg/kg, time < 24 hr, route oral; conditions: in vivo
Summary of the method: (§3)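 Male C57BL/6 mice, single dose: IV 5 mg/kg in 85% saline/10% Solutol HS15/5% DMSO; SC 20 mg/kg in same vehicle; PO 20 mg/kg in 1% methylcellulose in water. About 110 µL blood taken into K2EDTA by retro-orbital puncture (terminal bleed by cardiac puncture under isoflurane) at 0.033–24 h. Plasma spun at 2000 g, 5 min, 4 °C, stored near −70 °C; n = 3 per route.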

[6] = AUCinfinity in C57BL/6 mouse at 20 mg/kg, sc administered as single dose measured upto 24 hrs by LC-MS/MS analysis; format: ADME, organism-based; design: dose 20 mg/kg, time infinity, route subcutaneous; conditions: in vivo; summary of the method: as §3
[7] = molecular target: Tyrosine-protein kinase ABL1 (Homo sapiens, UniProt P00519); assay: Inhibition of recombinant human N-terminal His-tagged Abl (2 to 1130 residues) expressed in baculovirus expression system using FAM-labelled P2 peptide as substrate preincubated for 10 mins followed by substrate addition and measured after 1 hr in presence of ATP by fluorescence assay
Chain of Tyrosine-protein kinase ABL1 (P00519 whole entry, the tested form may be a part): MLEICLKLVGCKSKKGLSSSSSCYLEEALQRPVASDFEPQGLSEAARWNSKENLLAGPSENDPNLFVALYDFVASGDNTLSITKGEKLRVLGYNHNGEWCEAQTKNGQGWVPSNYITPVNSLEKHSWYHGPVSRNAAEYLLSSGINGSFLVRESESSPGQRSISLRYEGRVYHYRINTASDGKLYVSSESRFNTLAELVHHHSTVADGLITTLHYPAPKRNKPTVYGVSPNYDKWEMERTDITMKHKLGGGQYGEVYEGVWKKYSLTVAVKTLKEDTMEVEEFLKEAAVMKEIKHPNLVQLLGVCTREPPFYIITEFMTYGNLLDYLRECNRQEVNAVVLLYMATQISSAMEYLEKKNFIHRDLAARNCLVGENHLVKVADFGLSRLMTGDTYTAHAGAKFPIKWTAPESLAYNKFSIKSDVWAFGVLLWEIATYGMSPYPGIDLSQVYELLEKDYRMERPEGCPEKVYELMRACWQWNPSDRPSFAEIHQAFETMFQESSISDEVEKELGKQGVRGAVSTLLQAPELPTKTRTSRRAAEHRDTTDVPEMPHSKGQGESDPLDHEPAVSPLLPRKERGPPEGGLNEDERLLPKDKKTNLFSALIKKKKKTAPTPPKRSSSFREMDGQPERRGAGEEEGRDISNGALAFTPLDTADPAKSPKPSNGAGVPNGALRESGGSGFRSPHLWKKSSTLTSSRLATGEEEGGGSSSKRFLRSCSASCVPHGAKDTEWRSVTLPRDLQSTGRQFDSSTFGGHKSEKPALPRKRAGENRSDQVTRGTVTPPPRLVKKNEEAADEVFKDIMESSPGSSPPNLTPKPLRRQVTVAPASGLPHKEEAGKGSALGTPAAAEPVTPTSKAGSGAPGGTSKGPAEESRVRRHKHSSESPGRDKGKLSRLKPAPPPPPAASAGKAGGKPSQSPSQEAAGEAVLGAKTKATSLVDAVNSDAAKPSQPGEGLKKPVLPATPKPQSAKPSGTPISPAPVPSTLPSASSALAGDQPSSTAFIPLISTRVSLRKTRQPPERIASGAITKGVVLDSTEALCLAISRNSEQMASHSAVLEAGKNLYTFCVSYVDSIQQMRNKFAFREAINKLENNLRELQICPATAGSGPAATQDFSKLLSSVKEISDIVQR

[8] = Mean residence time (0 to infinity) in CD1 mouse at 0.4 mg/kg, iv administered as cassette dose measured upto 24 hrs by LC-MS analysis; format: ADME, organism-based; conditions: in vivo
Summary of the method: (§4)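 Male CD1 mice (second cassette 28–29 g, 7–8 weeks) given one IV 5-in-1 cassette at 0.4 mg/kg per compound in 5% DMAC/5% Solutol HS15/90% saline. Blood (~20 µL) into K2EDTA from the facial vein at 0.083–24 h, terminal bleed by cardiac puncture under isoflurane. Blood diluted with deionised water, stored at −80 °C, analysed by positive-ESI mass spectrometry.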

[9] = molecular target: Proto-oncogene tyrosine-protein kinase Src (Homo sapiens, UniProt P12931); assay: (§5) Inhibition of recombinant human full-length N-terminal GST-tagged SRC (1 to 536 residues) expressed in baculovirus expression system using FAM-labelled P4 peptide as substrate preincubated for 10 mins followed by substrate addition and measured after 1 hr in presence of ATP by fluorescence assay
Chain of Proto-oncogene tyrosine-protein kinase Src (P12931 2-536 limits assumed): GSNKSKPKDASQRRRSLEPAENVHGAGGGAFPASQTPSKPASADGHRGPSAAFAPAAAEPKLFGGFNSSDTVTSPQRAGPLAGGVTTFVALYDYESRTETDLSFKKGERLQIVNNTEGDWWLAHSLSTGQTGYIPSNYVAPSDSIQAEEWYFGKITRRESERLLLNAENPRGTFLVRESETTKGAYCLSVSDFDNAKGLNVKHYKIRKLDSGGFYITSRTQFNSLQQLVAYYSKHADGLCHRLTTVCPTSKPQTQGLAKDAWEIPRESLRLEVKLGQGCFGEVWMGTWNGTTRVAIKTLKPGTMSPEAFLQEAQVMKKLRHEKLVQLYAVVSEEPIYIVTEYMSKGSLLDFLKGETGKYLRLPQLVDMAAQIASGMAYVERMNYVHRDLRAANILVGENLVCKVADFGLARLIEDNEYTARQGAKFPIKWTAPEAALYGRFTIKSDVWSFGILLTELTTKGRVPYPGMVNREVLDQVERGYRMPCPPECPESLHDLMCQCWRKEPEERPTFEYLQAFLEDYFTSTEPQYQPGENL

[10] = AUClast in C57BL/6 mouse at 5 mg/kg, iv administered as single dose measured upto 24 hrs by LC-MS/MS analysis; format: ADME, organism-based; design: dose 5 mg/kg, time < 24 hr, route intravenous; conditions: in vivo; summary of the method: as §3
[11] = Toxicity in C57BL/6 mouse assessed as change in behavior at 3.28 to 16.4 mg/kg/day, sc administered daily for 14 days; format: organism-based; conditions: in vivo, 336 h
[12] = Cmax in C57BL/6 mouse at 20 mg/kg, sc administered as single dose measured upto 24 hrs by LC-MS/MS analysis; format: ADME, organism-based; design: dose 20 mg/kg, route subcutaneous; conditions: in vivo; summary of the method: as §3
[13] = Cmax in C57BL/6 mouse at 20 mg/kg, po administered as single dose measured upto 24 hrs by LC-MS/MS analysis; format: ADME, organism-based; design: dose 20 mg/kg, route oral; conditions: in vivo; summary of the method: as §3
[14] = AUClast in CD1 mouse at 0.4 mg/kg, iv administered as cassette dose measured upto 24 hrs by LC-MS/MS analysis; format: ADME, organism-based; design: time < 24 hr, dose 0.4 mg/kg, route intravenous; conditions: in vivo; summary of the method: as §4
[15] = system: Mus musculus; assay: Antihyperlipidemic activity in PCSK9 knockout C57BL/6 mouse assessed as decrease in total cholesterol level at 16.4 mg/kg/day, sc administered daily for 14 days and measured on day 15 by colorimetric method; format: functional, organism-based; summary of the method: as §1
[16] = molecular target: Platelet-derived growth factor receptor beta (Homo sapiens, UniProt P09619); assay: as §5, with “human” for “human full-length”, “PDGFRbeta cytoplasmic domain (557” for “SRC (1”, “1106” for “536”, “P22” for “P4”
Chain of Platelet-derived growth factor receptor beta (P09619 whole entry, the tested form may be a part): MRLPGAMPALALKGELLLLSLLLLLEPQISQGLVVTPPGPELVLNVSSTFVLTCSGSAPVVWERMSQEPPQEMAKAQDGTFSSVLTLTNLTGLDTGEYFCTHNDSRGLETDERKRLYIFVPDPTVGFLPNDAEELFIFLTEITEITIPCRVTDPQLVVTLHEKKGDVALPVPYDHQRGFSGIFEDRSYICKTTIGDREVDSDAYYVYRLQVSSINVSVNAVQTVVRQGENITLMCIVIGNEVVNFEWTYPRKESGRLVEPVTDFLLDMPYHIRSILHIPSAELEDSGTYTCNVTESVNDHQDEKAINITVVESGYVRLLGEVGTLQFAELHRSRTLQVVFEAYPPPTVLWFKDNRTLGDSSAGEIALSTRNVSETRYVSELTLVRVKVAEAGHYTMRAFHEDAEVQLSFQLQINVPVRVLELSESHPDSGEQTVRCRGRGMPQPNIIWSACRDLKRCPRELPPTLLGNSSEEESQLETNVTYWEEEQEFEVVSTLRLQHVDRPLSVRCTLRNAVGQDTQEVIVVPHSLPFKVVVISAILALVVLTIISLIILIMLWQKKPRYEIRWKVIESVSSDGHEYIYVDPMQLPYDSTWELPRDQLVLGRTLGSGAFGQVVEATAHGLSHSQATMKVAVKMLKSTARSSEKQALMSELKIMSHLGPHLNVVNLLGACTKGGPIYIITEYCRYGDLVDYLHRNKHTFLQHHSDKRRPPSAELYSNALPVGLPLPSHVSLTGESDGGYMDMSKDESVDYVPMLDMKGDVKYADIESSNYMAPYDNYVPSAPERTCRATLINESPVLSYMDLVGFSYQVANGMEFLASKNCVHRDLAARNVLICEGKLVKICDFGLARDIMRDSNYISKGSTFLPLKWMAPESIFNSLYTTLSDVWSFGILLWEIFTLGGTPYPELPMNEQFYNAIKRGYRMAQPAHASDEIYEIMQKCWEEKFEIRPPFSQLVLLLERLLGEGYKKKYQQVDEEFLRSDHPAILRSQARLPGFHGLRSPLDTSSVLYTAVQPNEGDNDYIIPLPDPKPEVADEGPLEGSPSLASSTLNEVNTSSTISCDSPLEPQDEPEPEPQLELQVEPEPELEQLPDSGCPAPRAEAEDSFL

[17] = system: PCSK9/LDLR (Homo sapiens), Q8NBP7+P01130 [D374Y]; assay: Inhibition of PCSK9 D374Y mutant (unknown origin) and LDLR protein-protein interaction in human PBMC assessed as increase in LDLR expression on lymphocyte surface at 0.1 to 0.4 uM measured after 4 hrs by flow cytometry analysis; format: cell-based; summary of the method: as §2
[18] = Volume of distribution at steady state in C57BL/6 mouse at 5 mg/kg, iv administered as single dose measured upto 24 hrs by LC-MS/MS analysis; format: ADME, organism-based; conditions: in vivo, read-out: Vdss; summary of the method: as §3
[19] = Time at which plasma concentration exceeds in vitro IC50 for inhibition of recombinant human His-tagged PCSK9 interaction with recombinant LDLR AB domain (unknown origin) in C57BL/6 mouse at 20 mg/kg, sc administered as single dose; format: organism-based; conditions: in vivo

For `Cc1cn(-c2cc(CN3CCC[C@H](N)C3)cc(NC(=O)c3ccc(C)c(Oc4ccccc4)c3)c2)cn1`, the Activity [1] was “inactive”, the Activity [2] was “inactive” and the Activity [3] was “Non-Toxic”. The inhibition [4] was “Active”, the AUC(0-t) at 24 h [5] was 92.3 ng·h/mL and the AUC(0-inf) [6] was 16800 ng·h/mL. For the same compound, the IC50 [7] was greater than 10 µM, the MRT inf [8] was 34.9 h and the IC50 [9] was greater than 10 µM. The AUC(0-t) at 24 h [10] was 4380 ng·h/mL, the Activity [11] was “Non-Toxic” and the Cmax [12] was 2210 ng/mL. The Cmax [13] was 52.6 ng/mL, the AUC(0-t) at 24 h [14] was 722 ng·h/mL and the Activity [15] was “inactive”. The IC50 [16] was greater than 10 µM, the inhibition [17] was “inactive” and the Vd [18] was 3.87 L/kg. The “T>IC50” value [19] was “>= 16 hr”.
